Data published in ChEMBL document CHEMBL1143136 (J Med Chem, 2008).
Where a SMILES comes first, the peptide text is derived from it. The star is where a group is joined. Trt = c1ccc(C(c2ccccc2)(c2ccccc2)*)cc1

Key:
HeLa [1] = assay: Cell cycle arrest in human HeLa cells assessed as accumulation at G2/M phase at 1 uM after 24 hrs; type: functional
In short: (§1)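 HeLa cells grown in DMEM with 10% FBS at 37 °C, 5% CO2, in 60 mm dishes, exposed to drug for 24 h. Drugs were diluted in medium from 50 mM DMSO stocks. Cells were fixed in 90% methanol at −20 °C and stained with propidium iodide. Flow cytometry gave the percentage of cells with 4N DNA content (G2/M).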

HeLa [2] = assay: Induction of mitotic arrest in human HeLa cells assessed as monoastral spindle formation after 24 hrs; type: functional, cell-based
HeLa [3] = assay: Cell cycle arrest in human HeLa cells assessed as accumulation at G2/M phase at 5 uM after 24 hrs; type: functional; in short: as §1
HeLa [4] = assay: Induction of mitotic arrest in human HeLa cells after 24 hrs; type: functional, cell-based
In short: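 A concentration series was given to HeLa cells for 24 h (DMEM, 10% FBS, 37 °C, 5% CO2). Cells were fixed in methanol at −20 °C, then stained with MPM-2 antibody/FITC secondary and propidium iodide. Two-dimensional flow cytometry followed.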

HeLa [5] = assay: Induction of mitotic arrest in human HeLa cells at 1 uM assessed as MPM2 antibody positive cells after 24 hrs; type: functional
In short: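 HeLa cells (DMEM, 10% FBS, 37 °C, 5% CO2) were drug-treated for 24 h, then fixed in 90% methanol at −20 °C. They were labelled with MPM-2 mitotic phospho-epitope antibody plus FITC anti-mouse IgG, and with propidium iodide. Two-dimensional flow cytometry gave the percentage of 4N-arrested cells that were MPM2-positive.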

cells = conditions: Homo sapiens, NCI60

Row | SMILES | Activity (HeLa [1]) [%] | EC50 (HeLa [2]) [nM] | further results
1 | COC(=O)[C@@H](N)CSC(c1ccccc1)(c1ccccc1)c1ccccc1 | 20.2 | 1080 | Activity (HeLa [3]): 72.4%
2 | Cc1ccc(C(SC[C@H](N)C(=O)O)(c2ccc(C)cc2)c2ccc(C)cc2)cc1 | – | 3100 | Activity (HeLa [3]): 34.1%
3 | Cc1ccc(C(SC[C@H](N)C(=O)O)(c2ccccc2)c2ccccc2)cc1 | 71 | 210 | EC50 (HeLa [4]): 330 nM; Activity (HeLa [5]): 84.1%
4 | N[C@@H](CSC(c1ccccc1)(c1ccccc1)c1ccc(CO)cc1)C(=O)O | – | > 5000 | –
5 | N[C@@H](CSC(c1ccccc1)(c1ccccc1)c1ccc(Cl)cc1)C(=O)O | 48.5 | 510 | EC50 (HeLa [4]): 660 nM; Activity (HeLa [3]): 74.7%
6 | NCCCSC(c1ccccc1)(c1ccccc1)c1ccccc1 | – | > 5000 | –
7 | COC(=O)[C@@H](NC(=O)[C@@H](N)CSC(c1ccccc1)(c1ccccc1)c1ccccc1)C(C)C (H-Cys(Trt)-Val-OMe) | – | 3500 | Activity (HeLa [3]): 21.8%
8 | N[C@@H](CSC(c1ccccc1)(c1ccccc1)c1ccc2ccccc2c1)C(=O)O | 68.1 | 330 | EC50 (HeLa [4]): 600 nM; Activity (HeLa [5]): 79.9%
9 | N[C@@H](CSC(c1ccccc1)c1ccccc1)C(=O)O | – | > 5000 | –
10 | N[C@@H](CSC(c1ccccc1)(c1ccccc1)c1cccc2ccccc12)C(=O)O | – | > 5000 | –
11 | CC(NC(=O)[C@@H](N)CSC(c1ccccc1)(c1ccccc1)c1ccccc1)C(=O)O (some centres undefined) | – | > 5000 | –
12 | N[C@@H](CSC1(c2ccc(Cl)cc2)c2ccccc2-c2ccccc21)C(=O)O | – | > 5000 | –
13 | CCC(SC[C@H](N)C(=O)O)(c1ccccc1)c1ccccc1 | – | > 5000 | –
14 | CC(C)(SC(c1ccccc1)(c1ccccc1)c1ccccc1)C(N)C(=O)O (centres undefined) | – | > 5000 | –
15 | O=C(O)C(CSC(c1ccccc1)(c1ccccc1)c1ccccc1)/N=C/c1cccs1 (centres undefined) | – | > 5000 | –
16 | N[C@@H](CSC(c1ccccc1)(c1ccccc1)C1CCCCC1)C(=O)O | 19.9 | 1850 | Activity (HeLa [3]): 55.2%
17 | N[C@@H](CSC(c1ccccc1)(c1ccccc1)c1ccc2c(c1)OCO2)C(=O)O | 24.3 | 1370 | Activity (HeLa [3]): 68%
18 | N[C@@H](CSC(c1ccccc1)(c1ccccc1)c1ccccc1)C(=O)O [S-TRITYL-L-CYSTEINE] | 23.1 | 700 | GI50 (cells): 1310 nM; EC50 (HeLa [4]): 1700 nM; Activity (HeLa [3]): 75.8%
19 | CC(SC[C@H](N)C(=O)O)(c1ccccc1)c1ccccc1 | – | > 5000 | –
20 | N[C@@H](CSC1(c2ccccc2)c2ccccc2-c2ccccc21)C(=O)O | – | > 5000 | –
21 | N[C@@H](CSC(c1ccccc1)(c1ccccc1)c1ccccc1)C(=O)OC(c1ccccc1)c1ccccc1 | – | > 5000 | –

Row | SMILES | Activity (HeLa [1]) [%] | EC50 (HeLa [2]) [nM] | further results
22 | N[C@@H](CSC(c1ccccc1)(c1ccccc1)c1ccc(O)cc1)C(=O)O | – | > 5000 | –
23 | COc1ccc(C(SC[C@H](N)C(=O)O)(c2ccccc2)c2ccccc2)cc1 | 69 | 200 | EC50 (HeLa [4]): 300 nM; Activity (HeLa [5]): 81.6%
24 | N[C@@H](CSC(c1ccccc1)(c1ccccc1)c1ccccc1)C(=O)NCC(=O)O | – | > 5000 | –
25 | NCCCCSC(c1ccccc1)(c1ccccc1)c1ccccc1 | – | > 5000 | –
26 | N[C@@H](CSC1(c2cccc3ccccc23)c2ccccc2-c2ccccc21)C(=O)O | – | > 5000 | –
27 | N[C@@H](CSC(c1ccccc1)(c1ccc(-c2ccccc2)cc1)c1ccc(-c2ccccc2)cc1)C(=O)O | – | > 5000 | –
28 | Cc1ccc(C2(SC[C@H](N)C(=O)O)c3ccccc3-c3ccccc32)cc1 | – | > 5000 | –
29 | CC(C)C(SC[C@H](N)C(=O)O)(c1ccccc1)c1ccccc1 | 22.6 | 1080 | Activity (HeLa [3]): 59.1%
30 | CCCCC(SC[C@H](N)C(=O)O)(c1ccccc1)c1ccccc1 | 19.1 | 1400 | Activity (HeLa [3]): 71.1%
31 | N[C@@H](COC(c1ccccc1)(c1ccccc1)c1ccccc1)C(=O)O | – | > 5000 | –
32 | Cc1ccc(C(SC[C@H](N)C(=O)O)(c2ccccc2)c2ccc(C)cc2)cc1 | 50.8 | 530 | EC50 (HeLa [4]): 1000 nM; Activity (HeLa [3]): 70.9%
33 | CC(=O)N[C@@H](CSC1(c2ccccc2)c2ccccc2-c2ccccc21)C(=O)O | – | > 5000 | –
34 | N[C@@H](CSC(c1ccccc1)(c1ccccc1)c1ccc(F)cc1)C(=O)O | 24 | 1550 | Activity (HeLa [3]): 68.8%
35 | COc1ccc(C(SC[C@H](N)C(=O)O)(c2ccccc2)c2ccc(OC)cc2)cc1 | – | > 5000 | –
36 | N[C@@H](CSC(c1ccccc1)(c1ccc(CO)cc1)c1ccc(CO)cc1)C(=O)O | – | > 5000 | –
37 | N[C@@H](CSC(c1ccccc1)(c1ccccc1)c1ccc(Br)cc1)C(=O)O | 68.7 | 310 | EC50 (HeLa [4]): 450 nM; Activity (HeLa [5]): 77.4%
38 | N[C@@H](CSC1(c2ccc(F)cc2)c2ccccc2-c2ccccc21)C(=O)O | – | > 5000 | –
39 | COC(=O)[C@H](CC(C)C)NC(=O)[C@@H](N)CSC(c1ccccc1)(c1ccccc1)c1ccccc1 (H-Cys(Trt)-Leu-OMe) | – | 5000 | –
40 | NCCSC(c1ccccc1)(c1ccccc1)c1ccccc1 | 21.1 | 1080 | Activity (HeLa [3]): 65.8%
41 | N[C@@H](CSC(c1ccccc1)(c1ccccc1)c1ccccc1)C(=O)N[C@@H](CSC(c1ccccc1)(c1ccccc1)c1ccccc1)C(=O)O (H-Cys(Trt)-Cys(Trt)-OH) | – | > 5000 | –
